ChEMBL document CHEMBL4513216, “Probing the Open Global Health Chemical Diversity Library for Multistage-Active Starting Points for Next-Generation Antimalarials” (ACS Infect Dis, 2020)

Assay: Toxicity liver stage against HepG2, at 10uM
Format: cell-based
Set-up: test concentration 10 uM, cell line HepG2-A16-CD81EGFP
Conditions: human, HepG2-A16-CD81EGFP cells; read-out: INHIBITION
In short: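 Uninfected HepG2-A16-CD81EGFP cells, 3 × 10^3 per well, 1536-well, plated on prespotted compound at 10 μM final, parasite-free screening media added to match infected plates; puromycin 10 μM positive, DMSO 0.5% negative; run in parallel with 48 h PbLuc assay at 37 °C, 5% CO2; viability by CellTiter-Glo luminescence, normalized to controls.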
In the case of Cc1nc(SCC(=O)Nc2ccc(C(N)=O)cc2)c(C#N)c(C)c1C, the cytotoxicity at 10 µM is reported as -5.28%.
With Cc1nnc(SCC(=O)c2cc3c(cc2Cl)NC(=O)C3)s1 the cytotoxicity at 10 µM was 5.42%.
With COCC(=O)Nc1ccccc1-c1ccc(=O)n(C)n1 the cytotoxicity at 10 µM was 4.51%.
In the case of Cc1ccc(CN2Cc3ccnn3CC(COCc3cccnc3)C2)o1 (stereo not given), the cytotoxicity at 10 µM is reported as -143%.
In the case of O=C([C@H]1CCCO1)N1CCc2ncnc(NC3CC3)c2CC1, the cytotoxicity at 10 µM is reported as -12.6%.
For CC(=O)Nc1nc(C2CCN(C(=O)c3cncs3)CC2)cs1, the cytotoxicity at 10 µM was -8.91%.
In the case of Cc1c[nH]nc1C1CCCCN1C(=O)CNS(C)(=O)=O (stereo not given), the cytotoxicity at 10 µM is reported as -9.19%.
With CNc1cncc(C2CCCN2Cc2ccnc(C)n2)n1 (stereo not given) the cytotoxicity at 10 µM was -11.4%.
Compound Cc1nc2ccc(C(=O)N3CCn4c(nnc4C4CC4)C3)cc2nc1C has a cytotoxicity at 10 µM of -3.22%.
In the case of Cc1noc(C)c1C(=O)N1CCC(c2[nH]ncc2S(C)(=O)=O)C1 (stereo not given), the cytotoxicity at 10 µM is reported as -9.83%.
In the case of CCCn1cc(C(=O)N2CCOC(c3nc(-c4cccs4)no3)C2)cn1 (stereo not given), the cytotoxicity at 10 µM is reported as -4.22%.
CC(CN1CCCC1=O)NC(=O)NCc1ccccc1-n1cccn1 (stereo not given) gave a cytotoxicity at 10 µM of 3.33%.
For Cc1cc(C)cc(OCCN(C)C2CCOC2=O)c1 (stereo not given), the cytotoxicity at 10 µM was -143%.
For Cc1ccc(OCC(C)NS(=O)(=O)Cc2ccon2)cc1 (stereo not given), the cytotoxicity at 10 µM was -4.84%.
Cc1cc(C2CCCN2C(=O)NCc2ccccn2)on1 (stereo not given) gave a cytotoxicity at 10 µM of 1.47%.
For CC(Cn1cccn1)NCC(=O)NC1(C#N)CCCCC1 (stereo not given), the cytotoxicity at 10 µM was -3.6%.
CCOC(C)c1noc(CN2CCCNCC2)n1 (stereo not given) gave a cytotoxicity at 10 µM of 5.44%.
CC(C)NC(=O)c1cc(Br)cc(S(=O)(=O)N2CCOCC2)c1F gave a cytotoxicity at 10 µM of 6.17%.
CCCC1SCCN1C(=O)c1ccc(-n2ncc(C#N)c2N)cc1 (stereo not given) gave a cytotoxicity at 10 µM of 9.15%.
In the case of Cc1nc(C)c(CCNC(Cc2ccncc2)C(F)(F)F)s1 (stereo not given), the cytotoxicity at 10 µM is reported as -4.96%.
Cc1noc(C)c1C(=O)N1CCSc2ccc(Cl)cc21 showed a cytotoxicity at 10 µM of -108%.
In the case of CC(C)CN1C(=O)CO[C@@H]2CN(C(=O)C3CCOC3)C[C@H]21 (stereo not given in full), the cytotoxicity at 10 µM is reported as -70.3%.
O=C(c1ccsc1)N1CCN2C[C@H](OCc3ccccn3)C[C@H]2C1 gave a cytotoxicity at 10 µM of -71.8%.
CCNc1nc(-c2cccnc2)c(-c2ccnc(N3CCCC3)n2)s1 gave a cytotoxicity at 10 µM of -5.14%.
Compound O=C(CCc1ccccc1F)N1CCCC(OCc2cccnc2)C1 (stereo not given) has a cytotoxicity at 10 µM of -5.44%.
With CN(c1ncccc1CNS(=O)(=O)N1CCOCC1)C1CCCCC1 the cytotoxicity at 10 µM was 6.39%.
Work on CCN(C(C)=O)C1CCN(c2nccc(CCC(F)(F)F)n2)C1 (stereo not given) yielded a cytotoxicity at 10 µM of -4.39%.
With CCC[C@H]1CN(Cc2cscn2)C[C@@H]1NC(=O)C1(COC)CCC1 the cytotoxicity at 10 µM was -5.69%.
With CCSc1ncc(-c2cc(C3CCC3)nc(N)c2C#N)cn1 the cytotoxicity at 10 µM was 6.67%.
Work on Cc1ccc(C(=O)N2CCSCC2)cc1N1CCNC1=O yielded a cytotoxicity at 10 µM of -6.33%.
Work on CC(CCn1cccn1)Nc1ccc(-c2nccn2C)nn1 (stereo not given) yielded a cytotoxicity at 10 µM of 1.39%.
Compound CN1CCC(Cc2nc(-c3cnccn3)n(C3CCS(=O)(=O)C3)n2)CC1 (stereo not given) has a cytotoxicity at 10 µM of -2.64%.
For COC(=O)c1cccc(-c2nc(CC3CCN(C)CC3)no2)c1, the cytotoxicity at 10 µM was -1.6%.
Work on Cc1nc(N(CCC(N)=O)Cc2ccccc2)c2nc(C)oc2n1 yielded a cytotoxicity at 10 µM of -3.86%.
In the case of CN(Cc1n[nH]c2c1CCCC2)C(=O)c1cccc(CCC(C)(C)O)c1, the cytotoxicity at 10 µM is reported as -3.87%.
Compound CN(C)C(C(=O)N1CCC(N2CCSCC2)CC1)c1ccccc1F (stereo not given) has a cytotoxicity at 10 µM of 9.22%.
Cc1ccc(-c2noc(CN3CCOC(Cn4cccn4)C3)n2)cc1 (stereo not given) showed a cytotoxicity at 10 µM of -5.98%.
With CC(C(=O)NCCN1CCCCCC1)n1cncn1 (stereo not given) the cytotoxicity at 10 µM was -1.4%.
Compound CCC1CN(CC(=O)N2CCC2)CCN1CCOC (stereo not given) has a cytotoxicity at 10 µM of -9.78%.
Cn1ccc(C(=O)NCc2cccc(CN3CCCC3)c2)cc1=O gave a cytotoxicity at 10 µM of -3.07%.
CCc1ccc(CN2Cc3nccn3CC(CN3CCOCC3)C2)o1 (stereo not given) showed a cytotoxicity at 10 µM of -87.9%.
For Cc1nc(COC[C@@H]2CCC[C@@]23CN(C)CCO3)cs1, the cytotoxicity at 10 µM was -88.9%.
In the case of Cc1noc(C)c1CN1Cc2cn(C)nc2C(COCC2CC2)C1 (stereo not given), the cytotoxicity at 10 µM is reported as -73%.
For Cc1ccc(N2CCO[C@H]3CN(Cc4cc(C)on4)CC[C@H]3C2=O)cn1, the cytotoxicity at 10 µM was -72.2%.
Work on NCC1CCC(C(NC(=O)c2ccccc2)c2ccccn2)CC1 (stereo not given) yielded a cytotoxicity at 10 µM of 0%.
